ChEMBL document CHEMBL4689842, “EUbOPEN Chemogenomics Library wave 1” (2021)

Tested on: U2OS
Assay: Multiplex assay against U2OS
Format: toxicity, cell-based
Conditions: human
How it was run: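 Cells stained live at seeding with Hoechst33342, BioTracker Green Microtubule Cytoskeleton Dye, MitoTracker Red and Annexin V Alexa Fluor 680 were imaged on a CQ1 microscope at 37°C and 5% CO2 after compound addition. Their classification by CellPathfinder machine-learning gating ran from Hoechst high-intensity objects versus normal cells, to healthy, pyknosed or fragmented nuclei among normal cells, to mitotic or apoptotic among pyknosed cells. Tubulin, mitochondrial-mass and membrane-permeability phenotypes are per cents of healthy-nucleus cells.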

[1] = 12 h, 1 µM, compound concentration 1 uM, replicate 1
[2] = 12 h, 1 µM, compound concentration 1 uM, replicate 2
[3] = 12 h, 10 µM, compound concentration 10 uM, replicate 1
[4] = 12 h, 10 µM, compound concentration 10 uM, replicate 2
[5] = 24 h, 1 µM, compound concentration 1 uM, replicate 1
[6] = 24 h, 1 µM, compound concentration 1 uM, replicate 2
[7] = 24 h, 10 µM, compound concentration 10 uM, replicate 1
[8] = 24 h, 10 µM, compound concentration 10 uM, replicate 2
[9] = 48 h, 1 µM, compound concentration 1 uM, replicate 1
[10] = 48 h, 1 µM, compound concentration 1 uM, replicate 2
[11] = 48 h, 10 µM, compound concentration 10 uM, replicate 1
[12] = 48 h, 10 µM, compound concentration 10 uM, replicate 2

## CNc1oc(-c2cccc3ccccc23)nc1C#N
[1]
  Population Apoptotic (%): 36%
  Population Fragmented Nuclei (%): 22%
  Population Healthy Nuclei (%): 67%
  Population Hoechst High Intensity Objects (%): 16%
  Population Membrane Permeable-Phenotype (%): 10%
  Population Mitochondria Different-Phenotype (%): 9%
  Population Mitotic Cells (%): 63%
  Population Normal (%): 83%
  Population Pyknosed Nuclei (%): 10%
  Population Tubulin-Different-Phenotype (%): 8%
  Total Cell Count: 113
[2]
  Population Apoptotic (%): 0%
  Population Fragmented Nuclei (%): 29%
  Population Hoechst High Intensity Objects (%): 15%
  Population Membrane Permeable-Phenotype (%): 3%
  Population Mitochondria Different-Phenotype (%): 11%
  Population Mitotic Cells (%): 100%
  Population Normal (%): 84%
  Population Pyknosed Nuclei (%): 2%
  Population Tubulin-Different-Phenotype (%): 7%
  Total Cell Count: 100
[3]
  Population Apoptotic (%): 86%
  Population Fragmented Nuclei (%): 49%
  Population Healthy Nuclei (%): 18%
  Population Hoechst High Intensity Objects (%): 44%
  Population Membrane Permeable-Phenotype (%): 3%
  Population Mitochondria Different-Phenotype (%): 11%
  Population Mitotic Cells (%): 13%
  Population Normal (%): 55%
  Population Pyknosed Nuclei (%): 32%
  Population Tubulin-Different-Phenotype (%): 15%
  Total Cell Count: 259
[4]
  Population Apoptotic (%): 80%
  Population Fragmented Nuclei (%): 55%
  Population Healthy Nuclei (%): 16%
  Population Hoechst High Intensity Objects (%): 46%
  Population Membrane Permeable-Phenotype (%): 1%
  Population Mitochondria Different-Phenotype (%): 3%
  Population Mitotic Cells (%): 19%
  Population Normal (%): 53%
  Population Pyknosed Nuclei (%): 28%
  Population Tubulin-Different-Phenotype (%): 24%
  Total Cell Count: 92
[5]
  Population Apoptotic (%): 53%
  Population Fragmented Nuclei (%): 18%
  Population Healthy Nuclei (%): 75%
  Population Hoechst High Intensity Objects (%): 17%
  Population Membrane Permeable-Phenotype (%): 2%
  Population Mitochondria Different-Phenotype (%): 3%
  Population Mitotic Cells (%): 46%
  Population Normal (%): 82%
  Population Pyknosed Nuclei (%): 5%
  Population Tubulin-Different-Phenotype (%): 6%
  Total Cell Count: 119
[6]
  Population Apoptotic (%): 25%
  Population Fragmented Nuclei (%): 28%
  Population Healthy Nuclei (%): 67%
  Population Hoechst High Intensity Objects (%): 6%
  Population Membrane Permeable-Phenotype (%): 1%
  Population Mitochondria Different-Phenotype (%): 10%
  Population Mitotic Cells (%): 75%
  Population Normal (%): 93%
  Population Pyknosed Nuclei (%): 3%
  Population Tubulin-Different-Phenotype (%): 21%
  Total Cell Count: 113
[7]
  Population Apoptotic (%): 86%
  Population Fragmented Nuclei (%): 50%
  Population Healthy Nuclei (%): 17%
  Population Hoechst High Intensity Objects (%): 43%
  Population Membrane Permeable-Phenotype (%): 3%
  Population Mitochondria Different-Phenotype (%): 15%
  Population Mitotic Cells (%): 13%
  Population Normal (%): 56%
  Population Pyknosed Nuclei (%): 32%
  Population Tubulin-Different-Phenotype (%): 14%
  Total Cell Count: 352
[8]
  Population Apoptotic (%): 81%
  Population Fragmented Nuclei (%): 57%
  Population Healthy Nuclei (%): 16%
  Population Hoechst High Intensity Objects (%): 44%
  Population Mitochondria Different-Phenotype (%): 3%
  Population Mitotic Cells (%): 18%
  Population Normal (%): 55%
  Population Pyknosed Nuclei (%): 25%
  Population Tubulin-Different-Phenotype (%): 26%
  Total Cell Count: 116
[9]
  Population Apoptotic (%): 56%
  Population Fragmented Nuclei (%): 16%
  Population Healthy Nuclei (%): 79%
  Population Hoechst High Intensity Objects (%): 14%
  Population Mitochondria Different-Phenotype (%): 7%
  Population Mitotic Cells (%): 43%
  Population Normal (%): 85%
  Population Pyknosed Nuclei (%): 3%
  Population Tubulin-Different-Phenotype (%): 8%
  Total Cell Count: 243
[10]
  Population Apoptotic (%): 0%
  Population Fragmented Nuclei (%): 29%
  Population Healthy Nuclei (%): 68%
  Population Hoechst High Intensity Objects (%): 10%
  Population Membrane Permeable-Phenotype (%): 1%
  Population Mitochondria Different-Phenotype (%): 8%
  Population Mitotic Cells (%): 100%
  Population Normal (%): 89%
  Population Pyknosed Nuclei (%): 2%
  Population Tubulin-Different-Phenotype (%): 19%
  Total Cell Count: 155
[11]
  Population Apoptotic (%): 87%
  Population Fragmented Nuclei (%): 53%
  Population Healthy Nuclei (%): 18%
  Population Hoechst High Intensity Objects (%): 43%
  Population Membrane Permeable-Phenotype (%): 3%
  Population Mitochondria Different-Phenotype (%): 12%
  Population Mitotic Cells (%): 12%
  Population Normal (%): 56%
  Population Pyknosed Nuclei (%): 27%
  Population Tubulin-Different-Phenotype (%): 17%
  Total Cell Count: 525
[12]
  Population Apoptotic (%): 81%
  Population Fragmented Nuclei (%): 57%
  Population Healthy Nuclei (%): 14%
  Population Mitochondria Different-Phenotype (%): 5%
  Population Mitotic Cells (%): 18%
  Population Tubulin-Different-Phenotype (%): 26%
  Total Cell Count: 168
